From ChEMBL document CHEMBL1157665, “Novel 4-thiazolidinone derivatives as potential antifungal and antibacterial drugs” (2010)
Converted amounts (≈) assume the structure as drawn.

Key:
Talaromyces funiculosus [1] = assay: Antifungal activity against Penicillium funiculosum ATCC 36839 after 72 hrs by serial dilution method; assay type: functional; details: ATCC 36839, 72 h
How it was run: (§1)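 Fungi were kept on malt agar at 4 °C and sub-cultured monthly. Spores were washed off the agar with sterile 0.85% saline containing 0.1% Tween 80 (v/v). Modified microdilution in 96-well plates. MIC is the lowest concentration with no visible growth under the binocular microscope. Inoculum checked on malt agar for contamination and validity.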

Micrococcus flavus [2] = assay: Antibacterial activity against Micrococcus flavus ATCC 10240 after 72 hrs by serial sub-cultivation method; assay type: functional; details: ATCC 10240, 72 h
How it was run: (§2)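 MBC was found by serial sub-cultivation of 2 µl from the MIC wells into plates holding 100 µl broth per well, then incubation for 72 h. MBC is the lowest concentration with no visible growth, i.e. 99.5% killing of the original inoculum. Bacterial inoculum was 1.0 × 10^4 cfu per well in LB broth. Duplicate, repeated three times.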

Trichoderma viride [3] = assay: Antifungal activity against Trichoderma viride IAM 5061 after 72 hrs by serial dilution method; assay type: functional; details: IAM 5061, 72 h; how it was run: as §1
Trichoderma viride [4] = assay: Antifungal activity against Trichoderma viride IAM 5061 after 72 hrs by serial sub-cultivation method; assay type: functional; details: IAM 5061, 72 h
How it was run: (§3)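 MFC was found by serial sub-cultivation of 2 µl into plates holding 100 µl broth per well, then incubation 72 h at 28 °C. MFC is the lowest concentration with no visible growth, taken as 99.5% killing of the original inoculum. Spore inocula came from malt agar cultures washed with 0.85% saline and 0.1% Tween 80.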

Staphylococcus aureus [5] = assay: Antibacterial activity against Staphylococcus aureus ATCC 6538 after 72 hrs by serial sub-cultivation method; assay type: functional; details: ATCC 6538, 72 h; how it was run: as §2
Penicillium ochrochloron [6] = assay: Antifungal activity against Penicillium ochrochloron ATCC 9112 after 72 hrs by serial dilution method; assay type: functional; details: ATCC 9112, 72 h; how it was run: as §1
Bacillus cereus [7] = assay: Antibacterial activity against Bacillus cereus clinical isolate after 72 hrs by serial sub-cultivation method; assay type: functional; how it was run: as §2
Salmonella typhimurium [8] = assay: Antibacterial activity against Salmonella Typhimurium ATCC 13311 after 72 hrs by serial sub-cultivation method; assay type: functional, Salmonella enterica subsp. enterica serovar Typhimurium; details: Salmonella enterica, ATCC 13311, 72 h; how it was run: as §2
Aspergillus niger [9] = assay: Antifungal activity against Aspergillus niger ATCC 6275 after 72 hrs by serial dilution method; assay type: functional; details: ATCC 6275, 72 h; how it was run: as §1
Aspergillus fumigatus [10] = assay: Antifungal activity against Aspergillus fumigatus plant isolate after 72 hrs by serial dilution method
Fulvia fulva [11] = assay: Antifungal activity against Fulvia fulva TK 5318 after 72 hrs by serial dilution method; assay type: functional; details: TK 5318, 72 h; how it was run: as §1
Aspergillus niger [12] = assay: Antifungal activity against Aspergillus niger ATCC 6275 after 72 hrs by serial sub-cultivation method; assay type: functional; details: ATCC 6275, 72 h; how it was run: as §3
Escherichia coli [13] = assay: Antibacterial activity against Escherichia coli ATCC 35210 after 72 hrs by serial sub-cultivation method; assay type: functional; details: ATCC 35210, 72 h; how it was run: as §2
Talaromyces funiculosus [14] = assay: Antifungal activity against Penicillium funiculosum ATCC 36839 after 72 hrs by serial sub-cultivation method; assay type: functional; details: ATCC 36839, 72 h; how it was run: as §3
Aspergillus flavus [15] = assay: Antifungal activity against Aspergillus flavus ATCC 9643 after 72 hrs by serial sub-cultivation method; assay type: functional; details: ATCC 9643, 72 h; how it was run: as §3
Aspergillus fumigatus [16] = assay: Antifungal activity against Aspergillus fumigatus plant isolate after 72 hrs by serial sub-cultivation method
Aspergillus flavus [17] = assay: Antifungal activity against Aspergillus flavus ATCC 9643 after 72 hrs by serial dilution method; assay type: functional; details: ATCC 9643, 72 h; how it was run: as §1
Proteus mirabilis [18] = assay: Antibacterial activity against Proteus mirabilis after 72 hrs by serial sub-cultivation method; assay type: functional; how it was run: as §2
Bacillus cereus [19] = assay: Antibacterial activity against Bacillus cereus clinical isolate after 24 hrs; assay type: functional
How it was run: (§4)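 Broth microdilution MIC in 96-well plates. Compounds in LB broth with bacterial inoculum of 1.0 × 10^4 cfu per well, from suspensions adjusted with sterile saline to 1.0 × 10⁵ CFU/ml. Incubated 24 h at […] as printed. MIC taken as the lowest concentration with no visible growth under the binocular microscope. OD at 655 nm also read against blank. Streptomycin and ampicillin as positive controls. Duplicate, repeated three times.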

Pseudomonas aeruginosa [20] = assay: Antibacterial activity against Pseudomonas aeruginosa ATCC 27853 after 72 hrs by serial sub-cultivation method; assay type: functional; details: ATCC 27853, 72 h; how it was run: as §2
Escherichia coli [21] = assay: Antibacterial activity against Escherichia coli ATCC 35210 after 24 hrs; assay type: functional; details: ATCC 35210, 24 h; how it was run: as §4
Aspergillus versicolor [22] = assay: Antifungal activity against Aspergillus versicolor ATCC 11730 after 72 hrs by serial dilution method; assay type: functional; details: ATCC 11730, 72 h; how it was run: as §1
Micrococcus flavus [23] = assay: Antibacterial activity against Micrococcus flavus ATCC 10240 after 24 hrs; assay type: functional; details: ATCC 10240, 24 h; how it was run: as §4
Penicillium ochrochloron [24] = assay: Antifungal activity against Penicillium ochrochloron ATCC 9112 after 72 hrs by serial sub-cultivation method; assay type: functional; details: ATCC 9112, 72 h; how it was run: as §3
Staphylococcus aureus [25] = assay: Antibacterial activity against Staphylococcus aureus ATCC 6538 after 24 hrs; assay type: functional; details: ATCC 6538, 24 h; how it was run: as §4
Pseudomonas aeruginosa [26] = assay: Antibacterial activity against Pseudomonas aeruginosa ATCC 27853 after 24 hrs; assay type: functional; details: ATCC 27853, 24 h; how it was run: as §4
Proteus mirabilis [27] = assay: Antibacterial activity against Proteus mirabilis after 24 hrs; assay type: functional; how it was run: as §4
Aspergillus versicolor [28] = assay: Antifungal activity against Aspergillus versicolor ATCC 11730 after 72 hrs by serial sub-cultivation method; assay type: functional; details: ATCC 11730, 72 h; how it was run: as §3
Fulvia fulva [29] = assay: Antifungal activity against Fulvia fulva TK 5318 after 72 hrs by serial sub-cultivation method; assay type: functional; details: TK 5318, 72 h; how it was run: as §3
Salmonella typhimurium [30] = assay: Antibacterial activity against Salmonella Typhimurium ATCC 13311 after 24 hrs; assay type: functional, Salmonella enterica subsp. enterica serovar Typhimurium; details: Salmonella enterica, ATCC 13311, 24 h; how it was run: as §4
Listeria monocytogenes [31] = assay: Antibacterial activity against Listeria monocytogenes NCTC 7973 after 24 hrs; assay type: functional; details: NCTC 7973, 24 h; how it was run: as §4
Listeria monocytogenes [32] = assay: Antibacterial activity against Listeria monocytogenes NCTC 7973 after 72 hrs by serial sub-cultivation method; assay type: functional; details: NCTC 7973, 72 h; how it was run: as §2

O=C1N/C(=N/c2nc(C34CC5CC(CC(C5)C3)C4)cs2)S/C1=C\c1cccc([N+](=O)[O-])c1
MIC (Talaromyces funiculosus [1]): 10.8 µM (≈ 5.04 µg/mL) | MBC (Micrococcus flavus [2]): 43 µM (≈ 20.1 µg/mL) | MIC (Trichoderma viride [3]): 5.4 µM (≈ 2.52 µg/mL) | MFC (Trichoderma viride [4]): 10.8 µM (≈ 5.04 µg/mL) | MBC (Staphylococcus aureus [5]): 43 µM (≈ 20.1 µg/mL) | MIC (Penicillium ochrochloron [6]): 10.8 µM (≈ 5.04 µg/mL) | MBC (Bacillus cereus [7]): 21.5 µM (≈ 10 µg/mL) | MBC (Salmonella typhimurium [8]): 21.5 µM (≈ 10 µg/mL) | MIC (Aspergillus niger [9]): 10.8 µM (≈ 5.04 µg/mL) | MIC (Aspergillus fumigatus [10]): 16.1 µM (≈ 7.51 µg/mL) | MIC (Fulvia fulva [11]): 10.8 µM (≈ 5.04 µg/mL) | MFC (Aspergillus niger [12]): 21.5 µM (≈ 10 µg/mL) | MBC (Escherichia coli [13]): 21.5 µM (≈ 10 µg/mL) | MFC (Talaromyces funiculosus [14]): 21.5 µM (≈ 10 µg/mL) | MFC (Aspergillus flavus [15]): 21.5 µM (≈ 10 µg/mL) | MFC (Aspergillus fumigatus [16]): 21.5 µM (≈ 10 µg/mL) | MIC (Aspergillus flavus [17]): 16.1 µM (≈ 7.51 µg/mL) | MBC (Proteus mirabilis [18]): 64.5 µM (≈ 30.1 µg/mL) | MIC (Bacillus cereus [19]): 16.1 µM (≈ 7.51 µg/mL) | MBC (Pseudomonas aeruginosa [20]): 43 µM (≈ 20.1 µg/mL) | MIC (Escherichia coli [21]): 21.5 µM (≈ 10 µg/mL) | MIC (Aspergillus versicolor [22]): 16.1 µM (≈ 7.51 µg/mL) | MIC (Micrococcus flavus [23]): 21.5 µM (≈ 10 µg/mL) | MFC (Penicillium ochrochloron [24]): 21.5 µM (≈ 10 µg/mL) | MIC (Staphylococcus aureus [25]): 21.5 µM (≈ 10 µg/mL) | MIC (Pseudomonas aeruginosa [26]): 21.5 µM (≈ 10 µg/mL) | MIC (Proteus mirabilis [27]): 43 µM (≈ 20.1 µg/mL) | MFC (Aspergillus versicolor [28]): 21.5 µM (≈ 10 µg/mL) | MFC (Fulvia fulva [29]): 16.1 µM (≈ 7.51 µg/mL) | MIC (Salmonella typhimurium [30]): 10.8 µM (≈ 5.04 µg/mL) | MIC (Listeria monocytogenes [31]): 21.5 µM (≈ 10 µg/mL) | MBC (Listeria monocytogenes [32]): 43 µM (≈ 20.1 µg/mL)

COc1ccc(/C=C2\S/C(=N\c3nc(C45CC6CC(CC(C6)C4)C5)cs3)NC2=O)cc1
MIC (Talaromyces funiculosus [1]): 11.6 µM (≈ 5.24 µg/mL) | MBC (Micrococcus flavus [2]): 46.2 µM (≈ 20.9 µg/mL) | MIC (Trichoderma viride [3]): 11.6 µM (≈ 5.24 µg/mL) | MFC (Trichoderma viride [4]): 23.1 µM (≈ 10.4 µg/mL) | MBC (Staphylococcus aureus [5]): 46.2 µM (≈ 20.9 µg/mL) | MIC (Penicillium ochrochloron [6]): 11.6 µM (≈ 5.24 µg/mL) | MBC (Bacillus cereus [7]): 23.1 µM (≈ 10.4 µg/mL) | MBC (Salmonella typhimurium [8]): 23.1 µM (≈ 10.4 µg/mL) | MIC (Aspergillus niger [9]): 17.3 µM (≈ 7.81 µg/mL) | MIC (Aspergillus fumigatus [10]): 17.3 µM (≈ 7.81 µg/mL) | MIC (Fulvia fulva [11]): 5.8 µM (≈ 2.62 µg/mL) | MFC (Aspergillus niger [12]): 23.1 µM (≈ 10.4 µg/mL) | MBC (Escherichia coli [13]): 23.1 µM (≈ 10.4 µg/mL) | MFC (Talaromyces funiculosus [14]): 23.1 µM (≈ 10.4 µg/mL) | MFC (Aspergillus flavus [15]): 23.1 µM (≈ 10.4 µg/mL) | MFC (Aspergillus fumigatus [16]): 23.1 µM (≈ 10.4 µg/mL) | MIC (Aspergillus flavus [17]): 17.3 µM (≈ 7.81 µg/mL) | MBC (Proteus mirabilis [18]): 69.3 µM (≈ 31.3 µg/mL) | MIC (Bacillus cereus [19]): 23.1 µM (≈ 10.4 µg/mL) | MBC (Pseudomonas aeruginosa [20]): 23.1 µM (≈ 10.4 µg/mL) | MIC (Escherichia coli [21]): 11.6 µM (≈ 5.24 µg/mL) | MIC (Aspergillus versicolor [22]): 17.3 µM (≈ 7.81 µg/mL) | MIC (Micrococcus flavus [23]): 23.1 µM (≈ 10.4 µg/mL) | MFC (Penicillium ochrochloron [24]): 23.1 µM (≈ 10.4 µg/mL) | MIC (Staphylococcus aureus [25]): 23.1 µM (≈ 10.4 µg/mL) | MIC (Pseudomonas aeruginosa [26]): 11.6 µM (≈ 5.24 µg/mL) | MIC (Proteus mirabilis [27]): 46.2 µM (≈ 20.9 µg/mL) | MFC (Aspergillus versicolor [28]): 23.1 µM (≈ 10.4 µg/mL) | MFC (Fulvia fulva [29]): 23.1 µM (≈ 10.4 µg/mL) | MIC (Salmonella typhimurium [30]): 11.6 µM (≈ 5.24 µg/mL) | MIC (Listeria monocytogenes [31]): 23.1 µM (≈ 10.4 µg/mL) | MBC (Listeria monocytogenes [32]): 46.2 µM (≈ 20.9 µg/mL)
